These results are taken from ChEMBL document CHEMBL1671641, “1,5-benzodiazepines, a novel class of hepatitis C virus polymerase nonnucleoside inhibitors” (Antimicrob Agents Chemother, 2008).

In general, EC50 refers to the midpoint of the concentration-response curve. What is called IC50 is the concentration at which inhibition is half-maximal. The CC50 is the concentration that lowers cell viability or growth by half. Read a low CC50 as harm at low concentration. As a reminder, the inhibition is the percentage by which the read-out fell short of the control.

Calls of active or inactive are those of the source. The rule behind the calls is not given here.

The subject of series [1] is Hepatitis C virus. The series is described as follows: Antiviral activity against Hepatitis C virus 1b infected in human HuH7 cells assessed as inhibition of viral replication after 3 days by luciferase reporter assay. Format: functional, organism-based, Hepacivirus hominis, genotype 1b, Huh-7. The gist of the method:
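HCV 1b subgenomic luciferase reporter replicon (clone ET) cells, 2,500 per well, were exposed to a nine-point 1/4 dilution series for 3 days. Replication was read as luciferase activity. Values are means ± SD from 2 to 23 independent experiments run in quadruplicate.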

For series [2], the target named is Human immunodeficiency virus type 1 reverse transcriptase (Human immunodeficiency virus 1, UniProt Q72547). The series is described as follows: Inhibition of Human immunodeficiency virus 1 reverse transcriptase expressed in Escherichia coli by scintillation proximity assay. The gist of the method:
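N-terminal His6 HIV-1 RT was expressed in E. coli BL21(DE3), induced overnight at 37°C with 0.4 mM IPTG. The homodimer was purified by Ni-NTA and heparin chromatography. Activity was measured by scintillation proximity assay at 2.5 nM enzyme, with efavirenz as reference inhibitor.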
On the technique in general: In a scintillation proximity assay essentially only radioactivity close to the scintillant gives light.

The target in series [3] is T1, DNA polymerase alpha catalytic subunit (Homo sapiens, UniProt P09884).
T1 sequence (P09884 whole entry): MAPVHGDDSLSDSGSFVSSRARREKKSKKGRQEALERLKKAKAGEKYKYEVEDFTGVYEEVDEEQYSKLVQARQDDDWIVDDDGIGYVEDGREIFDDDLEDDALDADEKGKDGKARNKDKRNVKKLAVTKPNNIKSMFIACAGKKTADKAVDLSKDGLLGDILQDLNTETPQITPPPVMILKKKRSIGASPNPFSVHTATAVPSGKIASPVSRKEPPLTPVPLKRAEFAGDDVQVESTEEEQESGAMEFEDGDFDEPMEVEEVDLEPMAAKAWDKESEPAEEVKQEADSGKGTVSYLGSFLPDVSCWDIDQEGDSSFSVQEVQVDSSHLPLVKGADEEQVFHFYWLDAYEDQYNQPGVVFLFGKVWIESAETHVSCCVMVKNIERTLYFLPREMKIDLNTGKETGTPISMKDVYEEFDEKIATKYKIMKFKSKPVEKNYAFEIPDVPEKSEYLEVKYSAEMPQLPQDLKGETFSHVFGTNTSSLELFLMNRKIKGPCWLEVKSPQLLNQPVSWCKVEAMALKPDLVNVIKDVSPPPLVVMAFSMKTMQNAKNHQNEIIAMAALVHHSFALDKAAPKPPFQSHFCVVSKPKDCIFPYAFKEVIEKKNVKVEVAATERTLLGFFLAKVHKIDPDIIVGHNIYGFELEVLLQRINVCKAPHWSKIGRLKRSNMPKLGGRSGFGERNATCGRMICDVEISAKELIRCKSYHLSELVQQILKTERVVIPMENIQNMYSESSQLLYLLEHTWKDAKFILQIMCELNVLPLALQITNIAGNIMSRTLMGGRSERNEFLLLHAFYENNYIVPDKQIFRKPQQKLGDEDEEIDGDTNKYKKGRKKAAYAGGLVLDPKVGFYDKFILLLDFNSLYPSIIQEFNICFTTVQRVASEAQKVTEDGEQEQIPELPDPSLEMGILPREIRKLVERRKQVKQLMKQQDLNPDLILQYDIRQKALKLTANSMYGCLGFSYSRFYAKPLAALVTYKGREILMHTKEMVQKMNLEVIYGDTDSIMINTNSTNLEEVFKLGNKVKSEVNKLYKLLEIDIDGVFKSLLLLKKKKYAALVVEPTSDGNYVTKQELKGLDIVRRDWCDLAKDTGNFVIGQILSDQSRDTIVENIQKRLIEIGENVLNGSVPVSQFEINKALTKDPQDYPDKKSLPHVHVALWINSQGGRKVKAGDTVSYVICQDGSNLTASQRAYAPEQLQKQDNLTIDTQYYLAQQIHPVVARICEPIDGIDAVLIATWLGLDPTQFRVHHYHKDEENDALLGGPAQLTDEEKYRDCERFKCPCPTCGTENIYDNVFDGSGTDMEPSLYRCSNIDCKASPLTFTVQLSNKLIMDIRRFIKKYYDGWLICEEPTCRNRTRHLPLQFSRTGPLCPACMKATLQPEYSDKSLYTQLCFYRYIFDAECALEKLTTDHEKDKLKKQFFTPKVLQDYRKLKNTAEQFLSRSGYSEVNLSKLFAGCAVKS
In words: Inhibition of human DNA polymerase alpha. The method, boiled down:
(§1)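 Each enzyme–compound pair was tested in duplicate over 0.8 to 100 μM, with 100 μM as the highest dose. Each run included a no-inhibitor control, a solvent dilution (0.016 to 2% DMSO) and the relevant reference inhibitor. Percent inhibition at 100 μM was recorded for polymerase γ.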

Series [4] relates to Hepatitis C virus. The series is described as follows: Inhibition of Hepatitis C virus 1b J4 recombinant NS5B Cdelta 21 RNA dependent RNA polymerase overexpressed in Escherichia coli BL21 (DE3). Also on record: species or system Hepatitis C virus subtype 1b.
In series [5] the target is T2, DNA polymerase subunit gamma-1 (Homo sapiens, UniProt P54098).
T2 sequence (P54098 whole entry): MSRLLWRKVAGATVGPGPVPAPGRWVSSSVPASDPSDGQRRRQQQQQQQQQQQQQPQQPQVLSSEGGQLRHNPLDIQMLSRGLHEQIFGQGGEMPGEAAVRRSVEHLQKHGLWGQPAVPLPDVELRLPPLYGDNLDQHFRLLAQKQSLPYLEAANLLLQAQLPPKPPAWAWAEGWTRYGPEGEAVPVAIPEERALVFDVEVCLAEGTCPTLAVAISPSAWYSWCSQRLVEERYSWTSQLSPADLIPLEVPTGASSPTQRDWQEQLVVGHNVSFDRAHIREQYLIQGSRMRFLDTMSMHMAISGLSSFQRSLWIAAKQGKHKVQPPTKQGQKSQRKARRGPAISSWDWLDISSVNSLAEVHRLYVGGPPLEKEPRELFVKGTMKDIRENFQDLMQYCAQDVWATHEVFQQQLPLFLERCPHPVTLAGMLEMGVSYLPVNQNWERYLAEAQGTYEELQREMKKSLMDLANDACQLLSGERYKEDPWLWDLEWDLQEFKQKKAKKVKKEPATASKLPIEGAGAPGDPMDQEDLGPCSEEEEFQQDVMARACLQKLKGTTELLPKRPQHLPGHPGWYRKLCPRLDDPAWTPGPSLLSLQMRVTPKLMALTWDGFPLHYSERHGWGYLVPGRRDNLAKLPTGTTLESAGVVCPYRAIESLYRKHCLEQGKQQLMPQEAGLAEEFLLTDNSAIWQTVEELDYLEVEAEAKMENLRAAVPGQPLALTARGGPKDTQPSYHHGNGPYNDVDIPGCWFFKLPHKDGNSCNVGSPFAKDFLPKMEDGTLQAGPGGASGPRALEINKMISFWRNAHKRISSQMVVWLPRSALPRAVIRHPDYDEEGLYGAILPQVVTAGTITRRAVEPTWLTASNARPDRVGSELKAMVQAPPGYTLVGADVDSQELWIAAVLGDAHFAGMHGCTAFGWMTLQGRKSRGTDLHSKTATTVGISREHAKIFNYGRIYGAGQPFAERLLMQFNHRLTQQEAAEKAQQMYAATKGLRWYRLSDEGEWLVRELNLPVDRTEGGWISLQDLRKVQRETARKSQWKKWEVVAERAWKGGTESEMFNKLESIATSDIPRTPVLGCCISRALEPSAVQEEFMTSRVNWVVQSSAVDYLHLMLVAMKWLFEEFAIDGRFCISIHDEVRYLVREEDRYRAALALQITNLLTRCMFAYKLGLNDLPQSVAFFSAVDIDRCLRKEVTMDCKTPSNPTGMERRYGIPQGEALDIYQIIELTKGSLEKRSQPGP
In words: Inhibition of human DNA polymerase gamma. The gist of the method: as §1

A short description of series [6]: Inhibition of Dengue virus RNA-dependent RNA polymerase. The method, boiled down:
as §1

Series [7] is described as follows: (§2) Cytotoxicity against LTR-Luc transfected human MT4 cells […] after 3 days by ATPLite assay. Format: cell-based.
Series [8] in a line: Cytotoxicity against CMV-Luc transfected human HuH7 cells after 5 days. The series is classed as cell-based, Huh-7. Conditions: for CC50 at 120 h: CMV-Luc transfected HuH7 cells.
The next series addresses DNA polymerase beta (Homo sapiens, UniProt P06746). In words: Inhibition of human DNA polymerase beta. The method, boiled down: as §1
For series [9], the target named is T3, DNA polymerase subunit gamma-1 (Homo sapiens) (UniProt P54098).
T3 sequence (whole entry): T2 sequence (P54098 whole entry)
In words: Inhibition of human DNA polymerase gamma at 100 uM. The gist of the method: as §1

For series [10], the system named is Hepatitis C virus. In words: Inhibition of Hepatitis C virus 1b J4 recombinant NS5B Cdelta 21 RNA dependent RNA polymerase mediated formation of first phosphodiester bond during the polymerization reaction at 10 uM after 60 mins. The following applies: Hepatitis C virus subtype 1b. The gist of the method:
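Buffer was 50 mM HEPES pH 7.5, 5 mM MgCl2, 5 mM MnCl2, 10 mM KCl, 1 mM DTT, at room temperature. In the time course, incubation was lengthened with inhibitor held at 10 μM. Products were phenol-extracted, ethanol-precipitated, denatured 3 min at 95°C, run on 8 M urea–20% polyacrylamide gels, and imaged.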

Series [11] is described as follows: Cytotoxicity against human HuH7 cells after 5 days by resazurin assay. The series is classed as cell-based, Huh-7. The following applies: huh-7, 120 h, 120 h. The method, boiled down: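 Subconfluent HCV 1b subgenomic replicon cells, 500 per well and grown without G418, were incubated for 5 days with eight serial fourfold compound dilutions. Viability was read by resazurin. Values are means ± SD from two to eight independent experiments in quadruplicate.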

The subject of series [12] is MT4. The series is described as follows: Cytotoxicity against human MT4 cells after 3 days by ATPLite assay. The series is classed as cell-based. The following applies: mt4, 72 h, 72 h. The gist of the method: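 MT4 cells, 5,000 per well, were incubated 3 days at 37°C with eight serial fourfold compound dilutions. Cytotoxicity was read as intracellular ATP by ATPlite 1step luminescence. Values are means ± SD from two to eight independent experiments in quadruplicate.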
On the technique in general: Cellular ATP, detected with luciferase, serves as a proxy for viable cell number.

The test system of another series is HepG2. In words: Cytotoxicity against human HepG2 cells after 72 hrs by resazurin assay. The following applies: hepg2, 72 h, 72 h. The series is classed as cell-based. The method, boiled down: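 Cells were tested against eight serial fourfold dilutions for 72 h, at 3,000 cells/well for HEK293T and 4,000 cells/well for HepG2. Viability was read by resazurin staining. Values are means ± SD from two to eight independent experiments in quadruplicate.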
For orientation: The colour change of resazurin is a common sign of viable cells or microbes.

Series [13] deals with MT4. The series is described as §2. The following applies: mt4, 72 h, 72 h. The series is classed as cell-based.
Series [14] has as its system Hepatitis C virus. The series is described as follows: Inhibition of Hepatitis C virus 1b J4 recombinant NS5B Cdelta 21 RNA dependent RNA polymerase overexpressed in Escherichia coli BL21 (DE3) assessed as [alpha-33P]UTP incorporation by RdRp primer-independent transcription assay. Also on record: species or system Hepatitis C virus subtype 1b. The method, boiled down: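 De novo (primer-independent) RdRp assay: 190 nM NS5BΔ21 (1b J4) with 86 nM HCV 3′ UTR template RNA, 0.5 mM each ATP/GTP/CTP, 10 μM UTP plus [α-³³P]UTP, in 20 mM Tris-HCl pH 7.5, 1 mM DTT, 5 mM MgCl₂, 20 mM NaCl. Incubated 2 h at room temperature, stopped with EDTA/tRNA, TCA-precipitated on filters, and scintillation-counted. Quadruplicate.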

The subject of series [15] is Hepatitis C virus. The series is described as follows: Inhibition of Hepatitis C virus 1b J4 recombinant NS5B Cdelta 21 RNA dependent RNA polymerase overexpressed in Escherichia coli BL21 (DE3) by RdRp primer-dependent transcription assay. Also on record: species or system Hepatitis C virus subtype 1b.
Where [16] appears, read: Hepatitis C virus, genotype 1b, Huh-7, 72 h.

For the compound `COc1ccc(C2C3=C(CC(C)(C)CC3=O)Nc3ccccc3N2C(C)=O)cc1OCc1ccccc1` (configuration not stated), the EC50 with Hepatitis C virus [1] (setting [16]) was 12.3 µM. Also, the half-inhibitory concentration (IC50) was more than 32 µM in series [2]; more than 100 µM in series [3]; 7.9 µM in the series with Hepatitis C virus [4]; more than 100 µM in series [5]; more than 100 µM in series [6]; more than 100 µM on DNA polymerase beta. In addition, the CC50 at 72 h in series [7] turned out to be 32 µM. This compound registered a CC50 at 120 h in series [8] of 32 µM.

As for `CC(=O)N1c2ccccc2NC2=C(C(=O)CC(C)(C)C2)C1c1ccc(Cl)cc1Cl` (configuration not stated), in the series on Hepatitis C virus [1] (setting [16]), the EC50 was more than 32 µM. The 50% inhibitory concentration (IC50) was more than 32 µM in series [2]; more than 100 µM in series [3]; more than 100 µM in series [5]; more than 100 µM in [6]; more than 100 µM against DNA polymerase beta. In series [7], this compound had a CC50 at 72 h of 32 µM. This compound gave a cytotoxic concentration (CC50) at 120 h in series [8] of 32 µM. This compound registered an inhibition in series [9] of 30%.

Consider `CC(=O)N1c2ccccc2NC2=C(C(=O)CC(C)(C)C2)C1c1ccc(OCc2ccccc2)c(Cl)c1` (single isomer, unassigned; 4a), for which the inhibition entry with Hepatitis C virus [10] is “Active”.

`CC(=O)N1c2cccc(O)c2NC2=C(C(=O)CC(C)(C)C2)C1c1ccc(OCc2ccccc2)cc1Cl` (single isomer, unassigned; 7b): the EC50 in the series on Hepatitis C virus [1] (huh-7) worked out at 2.1 µM. The CC50 in [11] was 23.8 µM; with MT4 [12], 38.4 µM; in the series with HepG2, more than 25 µM; in the series on MT4 [13] it was 14.4 µM; in series [8] (huh-7, 120 h, 120 h) it was 10.1 µM. Moreover, the figures for the IC50 in the series on Hepatitis C virus [14] and in the series with Hepatitis C virus [15] were 18.5 µM and 12.5 µM, respectively.
